The results in this text go back to ChEMBL document CHEMBL1165941, “Design and synthesis of 2,4-disubstituted polyhydroquinolines as prospective antihyperglycemic and lipid modulating agents” (Bioorg Med Chem, 2010).

The nature of assay [1]: Inhibition of glycogen phosphorylase assessed as inositol phosphate release after 30 mins. Summed up: (§1)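 Glycogen phosphorylase was incubated with glycogen, glucose-1-phosphate, NaF and 5′-AMP for 30 min at 37 °C. The reaction was stopped with 10% TCA and 0.1 M sodium acetate. Samples were held overnight at 4 °C, then released Pi was measured.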
For assay [2], the target named is T1, Tyrosine-protein phosphatase non-receptor type 1 (Homo sapiens) (UniProt P18031).
T1 sequence (whole entry): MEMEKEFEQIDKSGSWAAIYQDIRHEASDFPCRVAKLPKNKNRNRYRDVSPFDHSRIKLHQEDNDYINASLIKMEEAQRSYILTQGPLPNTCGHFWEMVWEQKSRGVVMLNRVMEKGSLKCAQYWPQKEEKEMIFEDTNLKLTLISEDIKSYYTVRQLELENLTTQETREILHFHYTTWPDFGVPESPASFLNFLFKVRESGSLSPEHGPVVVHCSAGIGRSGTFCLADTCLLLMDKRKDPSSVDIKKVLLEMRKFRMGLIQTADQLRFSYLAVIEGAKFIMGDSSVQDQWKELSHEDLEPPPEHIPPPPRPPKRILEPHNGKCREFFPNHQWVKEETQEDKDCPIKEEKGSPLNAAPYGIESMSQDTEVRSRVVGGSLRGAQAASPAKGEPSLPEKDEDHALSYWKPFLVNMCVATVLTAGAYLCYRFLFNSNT
The experiment in a line: Inhibition of PTP1B assessed as p-nitrophenolate ion production at 100 uM pretreated for 10 mins measured after 30 mins. Summed up:
(§2)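 PTP1B was preincubated 10 min with compound, with and without 0.01% Triton X-100. Substrate was 10 mM pNPP in 50 mM HEPES pH 7.0 with 1 mM DTT and 2 mM EDTA. After 30 min at 37 °C the reaction was stopped with 0.1 N NaOH and A410 was read. Product was calculated with ε 1.78×10⁴ M⁻¹cm⁻¹. Sodium orthovanadate served as standard. IC50 came from dose–response curves.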

The target of assay [3] is Dipeptidyl peptidase 4 (Homo sapiens) (UniProt P27487). As to the kind of experiment: Inhibition of DPP4 at 100 uM after 15 mins by spectrofluorimeter. Summed up:
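DPP-IV activity was measured at 37 °C as Gly-Pro-AMC (30 µM) cleavage in Tris–HCl pH 7.4 with test compound. Fluorescence was read at excitation 355 nm and emission 460 nm. The initial rate was taken over the first 15 min.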

Assay [4] can be described thus: Inhibition of alpha-glucosidase at 100 uM after 3 mins. Summed up: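 α-Glucosidase (0.1 mg/mL, purified) was assayed in 67 mM sodium phosphate pH 6.8 with 1.0 mg/mL glutathione. The reaction was started with 3.0 mg/mL pNPG and followed at 405 nm every 30 s for 3 min.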
The nature of assay [5]: Inhibition of glycogen phosphorylase assessed as […] phosphate release at 100 uM after 30 mins. The gist of the method:
as §1

The target in assay [6] is T2, Glucose-6-phosphatase catalytic subunit 1 (Homo sapiens) (UniProt P35575).
T2 sequence (whole entry): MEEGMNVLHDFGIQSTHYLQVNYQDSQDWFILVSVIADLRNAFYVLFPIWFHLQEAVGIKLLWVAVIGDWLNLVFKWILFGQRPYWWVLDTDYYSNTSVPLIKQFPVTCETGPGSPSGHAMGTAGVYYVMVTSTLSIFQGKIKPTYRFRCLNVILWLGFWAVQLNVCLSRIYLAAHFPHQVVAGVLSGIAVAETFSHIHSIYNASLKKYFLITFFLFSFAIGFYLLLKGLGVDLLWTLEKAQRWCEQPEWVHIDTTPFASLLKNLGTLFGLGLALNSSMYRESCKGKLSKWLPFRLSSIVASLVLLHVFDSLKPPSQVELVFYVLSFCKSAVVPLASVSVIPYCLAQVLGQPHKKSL
The experiment in a line: Inhibition of glucose-6-phosphatase assessed as inositol phosphate release at 100 uM after 30 mins. The following applies: in the assay text read “inorganic phosphate” for “inositol phosphate”. Summed up: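 Glucose-6-phosphatase was assayed in 0.3 M citrate pH 6.0 with 28 mM EDTA, 14 mM NaF, 200 mM glucose-6-phosphate and enzyme protein. After 30 min at 37 °C the reaction was stopped with 10% TCA. Activity was expressed as µmol Pi released per min per mg protein.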

For assay [7], the system named is Rattus norvegicus. The experiment in a line: Antihyperglycemic activity in Sprague-Dawley albino rat streptozotocin-induced beta-cell damaged diabetic model assessed as decrease of blood glucose level at 100 mg/kg, po administered 30 mins before glucose challenge measured after 24 hrs by glucometer. More on the design: scale not given: the % may be the effect or the level left. The format is functional. The gist of the method: (§3)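 Rats were made diabetic with streptozotocin 60 mg/kg ip in 100 mM citrate pH 4.5 after an overnight fast. Animals with glucose 144–270 mg/dl at 48 h were used, 5–6 per group. Compounds were given 100 mg/kg orally in 1.0% gum acacia. Sucrose 2.5 g/kg followed 30 min later. Glucose was read by glucostrips up to 300 min and at 24 h. Non-responders were excluded. Percent activity came from AUC versus control.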

The subject of assay [8] is Rattus norvegicus. As to the kind of experiment: Antihyperglycemic activity in Sprague-Dawley albino rat streptozotocin-induced beta-cell damaged diabetic model assessed as decrease of blood glucose level at 100 mg/kg, po administered 30 mins before glucose challenge measured after 5 hrs by glucometer. In kind it is functional. More on the design: scale not given: the % may be the effect or the level left. The gist of the method: as §3

In assay [9] the test system is Rattus norvegicus. As to the kind of experiment: Antihyperglycemic activity in Charles Foster-Wistar albino rat sucrose loaded model assessed as decrease of blood glucose level at 100 mg/kg, po administered 30 mins before glucose challenge measured up to 120 mins by glucometer. The format is functional. More on the design: scale not given: the % may be the effect or the level left. As to conditions: in the assay text read “Sprague-Dawley” for “Charles Foster-Wistar”. Summed up: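 Sprague–Dawley male rats with blood glucose 60–80 mg/dl, 5–6 per group, received 100 mg/kg orally as a suspension in 1.0% gum acacia; controls received vehicle. Sucrose 10.0 g/kg was given orally 30 min later. Glucose was read by glucometer at 30, 60, 90 and 120 min. Food was withheld. Percent activity came from AUC versus control.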

Assay [10] concerns Rattus norvegicus. As to the kind of experiment: Antidyslipidemic activity in Charles Foster rat assessed as reduction of Triton WR-1339-induced increase of blood total cholesterol level at 100 mg/kg, po after 18 hrs. The format is functional. More on the design: scale not given: the % may be the effect or the level left. Summed up:
(§4)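 Hyperlipidemia induced by Triton WR-1339, 400 mg/kg ip, in adult male Charles Foster rats (200–225 g), five per group. Compounds were macerated in 0.2% w/v gum acacia, suspended in water and given 100 mg/kg po together with triton. Plasma was obtained by centrifugation at 2500g, 4 °C, 10 min and diluted 1:3 in saline. TC, PL and TG were measured by enzymatic methods.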

The subject of assay [11] is Rattus norvegicus. The experiment in a line: Antidyslipidemic activity in Charles Foster rat assessed as reduction of Triton WR-1339-induced increase of blood phospholipid level at 100 mg/kg, po after 18 hrs. The format is functional. More on the design: scale not given: the % may be the effect or the level left. Summed up:
as §4

The test system of assay [12] is Rattus norvegicus. As to the kind of experiment: Antidyslipidemic activity in Charles Foster rat assessed as reduction of Triton WR-1339-induced increase of blood triglyceride level at 100 mg/kg, po after 18 hrs. The format is functional. More on the design: scale not given: the % may be the effect or the level left. Summed up: as §4
Assay [13] addresses T3, Tyrosine-protein phosphatase non-receptor type 1 (Homo sapiens, UniProt P18031).
T3 sequence (P18031 whole entry): T1 sequence (whole entry)
The experiment in a line: Inhibition of PTP1B assessed as p-nitrophenolate ion production pretreated for 10 mins measured after 30 mins. The gist of the method: as §2

The species named for assay [14] is Mus musculus. The experiment in a line: Antihyperglycemic activity in C57BL/KsBom-db db/db mouse assessed as decrease in blood glucose AUC level measured on day 10 by oral glucose tolerance test (reference value: 32480 +/- 5098 %). The format is functional. More on the design: scale not given: the % may be the effect or the level left.
For assay [15], the species on record is Mus musculus. The experiment in a line: Antihyperglycemic activity in C57BL/KsBom-db db/db mouse assessed as decrease in blood glucose AUC level measured on day 5 by oral glucose tolerance test (reference value: 30730 +/- 3687 %). More on the design: scale not given: the % may be the effect or the level left. In kind it is functional.
Assay [16] has as its system Rattus norvegicus. As to the kind of experiment: Antihyperglycemic activity in po dosed Sprague-Dawley albino rat streptozotocin-induced beta-cell damaged diabetic model assessed as decrease of blood glucose level […] measured after 24 hrs by glucometer. In kind it is functional.

Structures are written as SMILES. The source made the active and inactive calls. The rule behind the calls is not given here.

Chain of Dipeptidyl peptidase 4 (Homo sapiens) (P27487 whole entry, looked up): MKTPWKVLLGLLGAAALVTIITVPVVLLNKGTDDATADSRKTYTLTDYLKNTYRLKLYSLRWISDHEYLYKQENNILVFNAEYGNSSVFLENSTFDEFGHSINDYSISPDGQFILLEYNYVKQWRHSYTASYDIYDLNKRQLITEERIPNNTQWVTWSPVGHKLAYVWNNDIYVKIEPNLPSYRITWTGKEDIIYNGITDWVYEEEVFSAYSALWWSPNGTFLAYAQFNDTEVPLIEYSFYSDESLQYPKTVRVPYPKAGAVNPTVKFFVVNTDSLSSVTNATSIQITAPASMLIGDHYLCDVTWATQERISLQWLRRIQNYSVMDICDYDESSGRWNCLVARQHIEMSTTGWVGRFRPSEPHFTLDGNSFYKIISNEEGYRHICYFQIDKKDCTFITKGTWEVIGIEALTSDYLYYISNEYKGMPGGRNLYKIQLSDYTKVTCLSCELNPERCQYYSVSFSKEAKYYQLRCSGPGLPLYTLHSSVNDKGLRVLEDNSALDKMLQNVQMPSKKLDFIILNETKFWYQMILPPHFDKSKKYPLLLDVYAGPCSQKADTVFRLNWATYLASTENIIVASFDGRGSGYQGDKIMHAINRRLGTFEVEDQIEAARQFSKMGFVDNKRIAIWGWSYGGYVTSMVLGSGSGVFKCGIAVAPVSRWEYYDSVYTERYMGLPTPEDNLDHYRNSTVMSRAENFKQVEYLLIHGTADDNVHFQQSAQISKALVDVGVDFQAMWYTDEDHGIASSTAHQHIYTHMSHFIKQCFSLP

A word on the IC50: it is the midpoint of a concentration-inhibition curve. As a reminder, the inhibition is the relative decrease from the control value, in per cent. On to `CC1(C)CC(=O)C2=C(C1)NC(C(=O)O)=CC2c1ccc(Cl)cc1` (centres undefined), for which the IC50 in assay [1] amounted to 9.7 µM. In addition, the values for the inhibition in assay [2] and in [5] were 25.4% and 63.4%, respectively. For the same compound, the inhibition entry in assay [3], in assay [4] and in assay [6] was “inactive” throughout. The Activity was 12.2% in the assay with Rattus norvegicus [7]; 16.6% in the assay with Rattus norvegicus [8]; 13.7% in the assay on Rattus norvegicus [9]; -17.45% in the assay with Rattus norvegicus [10]; -15.38% with Rattus norvegicus [11]; -11.97% in the assay with Rattus norvegicus [12].

Broadly, the ED50 is the midpoint of the dose-response relation. `CC1(C)CC(=O)C2=C(C1)NC(c1ccccc1)=CC2c1ccc(F)cc1` (centres undefined): the IC50 in assay [13] was determined as 2.9 µM. In addition, the inhibition in [2] came out at 88.2%; in assay [5], 14.6%; in assay [6], 7.38%. The inhibition result in [3] and in [4] was “inactive” each time. The Activity in the assay listed under Mus musculus [14] is -32.6%; in the assay filed under Mus musculus [15] it was -13.2%; with Rattus norvegicus [7], 32.3%; in the assay with Rattus norvegicus [8], 29.9%; with Rattus norvegicus [9] it was 41.3%; in the assay with Rattus norvegicus [10], -22.45%. Also, the Activity is given as -18.83% in the assay with Rattus norvegicus [11] and -26.34% in the assay with Rattus norvegicus [12]. In the assay on Rattus norvegicus [16], the ED50 came to 47.3 mg/kg.

Consider `CC1(C)CC(=O)C2=C(C1)NC(C(=O)O)=CC2c1ccccc1` (centres undefined), for which the IC50 in assay [1] came out at 6.1 µM. Besides, the inhibition in assay [2] was 28.9%; in [3] it was 14.6%; in [4], 4.6%; in assay [5] it was 77.3%; in assay [6], 17.1%. For the same compound, the Activity in the assay with Rattus norvegicus [7] is reported as 16.7%; in the assay with Rattus norvegicus [8], 18.3%; in the assay on Rattus norvegicus [9], 28.9%; in the assay on Rattus norvegicus [10] it was -8.99%; with Rattus norvegicus [11] it was -7.89%; in the assay with Rattus norvegicus [12] it was -13.86%.

Regarding `COc1ccc(C2C=C(C(=O)O)NC3=C2C(=O)CC(C)(C)C3)cc1` (centres undefined), in assay [1], the half-inhibitory concentration (IC50) is 5.9 µM. Moreover, the inhibition was 35.4% in assay [2], 5.7% in assay [3], 11.2% in [4] and 78.3% in [5]. For the same compound, the inhibition entry in assay [6] is “inactive”. In addition, the Activity in the assay listed under Mus musculus [14] is -39.6%; in the assay listed under Mus musculus [15], -17.9%; with Rattus norvegicus [7], 33.2%; in the assay on Rattus norvegicus [8], 29.7%; in the assay with Rattus norvegicus [9], 42.7%; in the assay on Rattus norvegicus [10] it was -24.63%. Also, the figures for the Activity with Rattus norvegicus [11] and in the assay on Rattus norvegicus [12] were -21.82% and -19.34%, respectively. The ED50 in the assay on Rattus norvegicus [16] was 48.6 mg/kg.
